Assays:
Assay type in all cases: functional
[1] = tested on: Acinetobacter sp.; experiment: In vitro activity against Acinetobacter sp.(CMX 669).
Outline: (§1)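 MIC determined by agar dilution on brain-heart infusion agar under aerobic conditions.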

[2] = tested on: Prevotella bivia; experiment: In vitro activity against t Bacteroides bivius(B 6140)
Outline: (§2)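 Anaerobic MICs measured by agar dilution on Wilkins-Chalgren agar.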

[3] = tested on: Prevotella disiens; experiment: In vitro activity against Bacteroides disiens (ATCC 29426)
Outline: (§3)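 MIC determined under anaerobic conditions on Wilkins-Chalgren agar.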

[4] = tested on: Phocaeicola vulgatus; experiment: In vitro activity against Bacteroides vulgatus(792); outline: as §3
[5] = tested on: Phocaeicola vulgatus; experiment: In vitro activity against Bacteroides vulgatus(SFBC 2375); outline: as §3
[6] = tested on: Bacteroides fragilis; experiment: In vitro activity against Bacteroides fragilis (105AT25285); outline: as §3
[7] = tested on: Bacteroides fragilis; experiment: In vitro activity against Bacteroides fragilis (784); outline: as §3
[8] = tested on: Bacteroides fragilis; experiment: In vitro activity against Bacteroides fragilis (SFM2906A); outline: as §3
[9] = tested on: Bacteroides fragilis; experiment: In vitro activity against Bacteroides fragilis (SFM2929-1); outline: as §3
[10] = tested on: Bacteroides fragilis; experiment: In vitro activity against Bacteroides fragilis (SFM2975-7); outline: as §3
[11] = tested on: Bacteroides fragilis; experiment: In vitro activity against Bacteroides fragilis (UC-2); outline: as §3
[12] = tested on: Hoylesella loescheii; experiment: In vitro activity against Bacteroides loescheii (ATCC 15930).; outline: as §3
[13] = tested on: Bacteroides thetaiotaomicron; experiment: In vitro activity against Bacteroides thetaiotaomicron (SFM2975-2); outline: as §3
[14] = tested on: Bacteroides thetaiotaomicron; experiment: In vitro activity against Bacteroides thetaiotaomicron (106); outline: as §3
[15] = tested on: Bacteroides thetaiotaomicron; experiment: In vitro activity against thetaiotaomicron (ATCC 29741); outline: as §2
[16] = tested on: Clostridioides difficile; experiment: In vitro activity against Clostridium difficile (ATCC 9689)
[17] = tested on: Clostridium perfringens; experiment: In vitro activity against Clostridium perfringens (104AT13124)
[18] = tested on: Clostridium perfringens; experiment: In vitro activity against Clostridium perfringens (788)
[19] = tested on: Clostridium perfringens; experiment: In vitro activity against Clostridium perfringens (SFBC 2026)
[20] = tested on: Clostridioides difficile; experiment: In vitro activity against Clostridium difficile (ATCC 17857)
[21] = tested on: Thomasclavelia ramosa; experiment: In vitro activity against Clostridium romosum (7)
[22] = tested on: Enterococcus faecium; experiment: In vitro activity against Enterococcus faecium (ATCC 8043).; outline: as §1
[23] = tested on: Escherichia coli; experiment: In vitro activity against Escherichia coli (DC-2)
Outline: (§4)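 MIC for aerobic bacteria, measured on brain-heart infusion agar.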

[24] = tested on: Escherichia coli; experiment: In vitro activity against Escherichia coli (H560); outline: as §4
[25] = tested on: Escherichia coli; experiment: In vitro activity against Escherichia coli (KNK437); outline: as §4
[26] = tested on: Escherichia coli; experiment: In vitro activity against Escherichia coli (SS).; outline: as §4
[27] = tested on: Escherichia coli; experiment: In vitro activity against Escherichia coli Juhl; outline: as §4
[28] = tested on: Fusobacterium; experiment: In vitro activity against Fusobacterium sp.(GS-10); outline: as §3
[29] = tested on: Klebsiella aerogenes; experiment: In vitro activity against Enterobacter aerogenes (ATCC 13048).; outline: as §1
[30] = tested on: Fusobacterium nucleatum; experiment: In vitro activity against Fusobacterium nucleatum (ATCC 25586); outline: as §3
[31] = tested on: Klebsiella pneumoniae; experiment: In vitro activity against Klebsiella pneumoniae (ATCC 8045).; outline: as §1
[32] = tested on: Micrococcus luteus; experiment: In vitro activity against Micrococcus luteus (ATCC 4698); outline: as §1
[33] = tested on: Micrococcus luteus; experiment: In vitro activity against Micrococcus luteus (ATCC 9341); outline: as §1
[34] = tested on: Parvimonas micra; experiment: In vitro activity against Peptostreptococcus micros (ATCC 33270).; outline: as §3
[35] = tested on: Peptostreptococcus anaerobius; experiment: In vitro activity against Peptostreptococcus anaerobius (ATCC 27337); outline: as §3
[36] = tested on: Peptoniphilus asaccharolyticus; experiment: In vitro activity against Peptococcus asaccharolyticus (ATCC 14963).; outline: as §3
[37] = tested on: Finegoldia magna; experiment: In vitro activity against Peptococcus magnus (ATCC 29328); outline: as §3
[38] = tested on: Peptostreptococcus; experiment: In vitro activity against Peptostreptococcus sp.(TB-11)
Outline: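 MIC for anaerobic bacteria, measured on Wilkins-Chalgren agar.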

[39] = tested on: Providencia stuartii; experiment: In vitro activity against Providencia stuartii (CMX 640); outline: as §1
[40] = tested on: Cutibacterium acnes; experiment: In vitro activity against Propionibacterium acnes (132); outline: as §3
[41] = tested on: Pseudomonas aeruginosa; experiment: In vitro activity against Pseudomonas aeruginosa (A5007).; outline: as §1
[42] = tested on: Pseudomonas aeruginosa; experiment: In vitro activity against Pseudomonas aeruginosa (BMH10); outline: as §1
[43] = tested on: Pseudomonas aeruginosa; experiment: In vitro activity against Pseudomonas aeruginosa (K799/WT).; outline: as §1
[44] = tested on: Staphylococcus aureus; experiment: In vitro activity against Staphylococcus aureus(45); outline: as §1
[45] = tested on: Staphylococcus aureus; experiment: In vitro activity against Staphylococcus aureus (A5177); outline: as §1
[46] = tested on: Staphylococcus aureus; experiment: In vitro activity against Staphylococcus aureus(ATCC 6538P); outline: as §1
[47] = tested on: Staphylococcus aureus; experiment: In vitro activity against Staphylococcus aureus(CMX 503A); outline: as §1
[48] = tested on: Staphylococcus aureus; experiment: In vitro activity against Staphylococcus aureus(CMX 553); outline: as §1
[49] = tested on: Staphylococcus aureus; experiment: In vitro activity against Staphylococcus aureus(CMX 686B); outline: as §1
[50] = tested on: Staphylococcus epidermidis; experiment: In vitro activity against Staphylococcus epidermidis (3519); outline: as §1
[51] = tested on: Streptococcus agalactiae; experiment: In vitro activity against Streptococcus agalactiae (CMX 508).; outline: as §1
[52] = tested on: Staphylococcus aureus; experiment: In vitro activity against Staphylococcus aureus(45 RAR2); outline: as §1
[53] = tested on: Streptococcus equinus; experiment: In vitro activity against Streptococcus bovis (A5169).; outline: as §1
[54] = tested on: Streptococcus pyogenes; experiment: In vitro activity against Streptococcus pyogenes (2548 INDUC).; outline: as §1
[55] = tested on: Streptococcus pyogenes; experiment: In vitro activity against Streptococcus pyogenes(930 CONST).; outline: as §1
[56] = tested on: Streptococcus pyogenes; experiment: In vitro activity against Streptococcus pyogenes (EES61); outline: as §1
[57] = tested on: Veillonella parvula; experiment: In vitro activity against Veillonella parvula (ATCC 10790); outline: as §2
[58] = tested on: Prevotella melaninogenica; experiment: In vitro activity against Bacteroides melaninogenicus (ATCC 25845).; outline: as §3
[59] = tested on: Bacteroides thetaiotaomicron; experiment: In vitro activity against Bacteroides thetaiotaomicron (ATCC 29742); outline: as §3
[60] = tested on: Burkholderia cepacia; experiment: In vitro activity against Pseudomonas cepacia (296I); outline: as §1

Which results are given for Cl.N[C@@H]1CCN(c2nc3c(cc2F)c(=O)c(C(=O)O)cn3-c2ccc(F)cc2F)C1?
MIC [1]: 0.1 µg/mL; MIC [2]: 2 µg/mL; MIC [3]: 2 µg/mL; MIC [4]: 2 µg/mL; MIC [5]: 1 µg/mL; MIC [6]: 2 µg/mL; MIC [7]: 2 µg/mL; MIC [8]: 2 µg/mL; MIC [9]: 2 µg/mL; MIC [10]: 4 µg/mL; MIC [11]: 2 µg/mL; MIC [12]: 4 µg/mL; MIC [13]: 4 µg/mL; MIC [14]: 8 µg/mL; MIC [15]: 8 µg/mL; MIC [16]: 4 µg/mL; MIC [17]: 0.25 µg/mL; MIC [18]: 0.25 µg/mL; MIC [19]: 0.25 µg/mL; MIC [20]: 4 µg/mL; MIC [21]: 2 µg/mL; MIC [22]: 0.39 µg/mL; MIC [23]: 0.39 µg/mL; MIC [24]: 0.05 µg/mL; MIC [25]: 0.39 µg/mL; MIC [26]: 0.01 µg/mL; MIC [27]: 0.05 µg/mL; MIC [28]: 2 µg/mL; MIC [29]: 0.2 µg/mL; MIC [30]: 2 µg/mL; MIC [31]: 0.05 µg/mL; MIC [32]: 1.56 µg/mL; MIC [33]: 3.1 µg/mL; MIC [34]: 0.12 µg/mL; MIC [35]: 0.5 µg/mL; MIC [36]: 0.25 µg/mL; MIC [37]: 0.5 µg/mL; MIC [38]: 0.5 µg/mL; MIC [39]: 1.56 µg/mL; MIC [40]: 1 µg/mL; MIC [41]: 0.39 µg/mL; MIC [42]: 0.2 µg/mL; MIC [43]: 0.39 µg/mL; MIC [44]: 0.1 µg/mL; MIC [45]: 0.1 µg/mL; MIC [46]: 0.05 µg/mL; MIC [47]: 0.1 µg/mL; MIC [48]: 0.1 µg/mL; MIC [49]: 0.05 µg/mL; MIC [50]: 0.1 µg/mL; MIC [51]: 0.39 µg/mL; MIC [52]: 0.1 µg/mL; MIC [53]: 0.39 µg/mL; MIC [54]: 0.2 µg/mL; MIC [55]: 0.39 µg/mL; MIC [56]: 0.39 µg/mL; MIC [57]: 0.5 µg/mL; MIC [58]: 1 µg/mL; MIC [59]: 8 µg/mL; MIC [60]: 6.2 µg/mL

— ChEMBL document CHEMBL1124180, “Asymmetric synthesis and properties of the enantiomers of the antibacterial agent 7-(3-aminopyrrolidin-1-yl)-1-(2,4-difluorophenyl)-1,4-dihydro-6- fluoro-4-oxo-1,8-naphthyridine-3-carboxylic acid hydrochloride” (J Med Chem, 1988)
